Results taken from ChEMBL document CHEMBL4680165, “β-Lactams with antiproliferative and antiapoptotic activity in breast and chemoresistant colon cancer cells” (Eur J Med Chem, 2020).
Active and inactive are the calls of the source. No cut-off for these calls is given here.

Experiments:
[1] = system: MCF7; experiment: Antiproliferative activity against human MCF7 cells assessed as reduction in cell viability after 72 hrs by alamar blue assay; assay type: functional, cell-based; conditions: MCF7, 72 h
In short: (§1)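 Cells seeded at 5 x 10^3/well (MCF-7) or 1 x 10^4/well (HT-29, HEK-293T) and treated after 24 h with serial dilutions (0.001-100 µM) in 1% v/v ethanol vehicle. Alamar Blue 10% v/v added at 72 h, then 3-5 h at 37 °C in the dark; fluorescence ex 530/em 590 nm. Viability relative to vehicle; IC50 from dose-response curves; mean of three experiments in triplicate.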

[2] = species on record: Bos taurus; experiment: Inhibition of bovine brain tubulin polymerization at 10 uM measured at 30 sec interval for 30 mins in presence of GTP by turbidimetry-based spectrophotometric method
[3] = Selectivity index, ratio of IC50 for human MCF7 cells to IC50 for human HT-29 cells assessed as reduction in cell viability after 72 hrs by alamar blue assay; assay type: functional
[4] = system: HT-29; experiment: Antiproliferative activity against human HT-29 cells assessed as reduction in cell viability after 72 hrs by alamar blue assay; assay type: functional, cell-based; conditions: HT-29, 72 h; in short: as §1
[5] = system: HT-29; experiment: Antiangiogenic activity in human HT-29 cells assessed as increase in IL-1RA secretion at 5 uM after 24 hrs by ELISA; assay type: functional, cell-based
In short: (§2)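 HT-29 cells at 5 x 10^4 per well, cultured 24 h and then exposed to 5 µM compound. Conditioned medium collected on ice and stored at -80 °C. Cytokines and angiogenic, vascular-injury and chemokine factors measured by multiplex panels with overnight supernatant incubation (Angiogenesis Panel 1 and Vascular Injury Panel 2 same day). Medium undiluted except 1:4 for Vascular Injury Panel 2. Secretion normalised to lysate protein by BCA.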

[6] = system: HT-29; experiment: Antiangiogenic activity in human HT29 cells assessed as reduction in IL-1alpha secretion at 5 uM after 24 hrs by ELISA; assay type: functional, cell-based; in short: as §2
[7] = system: HT-29; experiment: Antiangiogenic activity in human HT29 cells assessed as reduction in VEGF secretion at 5 uM after 24 hrs by ELISA; assay type: functional, cell-based; in short: as §2
[8] = system: HT-29; experiment: Potency index, ratio of CA-4 IC50 to test compound IC50 for human HT-29 cells; assay type: functional
[9] = system: HT-29; experiment: Antiangiogenic activity in human HT29 cells assessed as reduction in IL-1beta secretion at 5 uM after 24 hrs by ELISA; assay type: functional, cell-based; in short: as §2

IC50 [1]: 5 nM
IC50 [4]: 7 nM
SMILES: COc1ccc([C@H]2[C@H](O)C(=O)N2c2cc(OC)c(OC)c(OC)c2)cc1C
inhibition [2]: Active
Ratio IC50 [3]: 0.71
Activity [5]: Active
Activity [6]: inactive
Activity [7]: inactive
Ratio IC50 [8]: 600
Activity [9]: inactive
